Data published in ChEMBL document CHEMBL1150813, “Triterpene saponins from Vietnamese ginseng (Panax vietnamensis) and their hepatocytoprotective activity” (J Nat Prod, 2001).

Experiments:
Type in all cases: functional
[1] = system: Hepatocyte; test: Hepatoprotective activity in mouse hepatocytes assessed inhibition of D-galactosamine/TNFalpha-induced cell death at 50 uM administered before 30 mins of TNFalpha challenge measured after 18 hrs
Method in brief: (§1)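 Primary mouse hepatocytes, isolated by collagenase perfusion, were cultured in William's E medium with 10% calf serum, dexamethasone and insulin at 1.5×10^4 cells/well. TNF-α (100 ng/mL) was added 30 min later. Viability was read by MTT after 18 h. Values are mean ± SD, n = 4 (normal and control n = 8), with Student's t-test versus control.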

[2] = system: Hepatocyte; test: Hepatoprotective activity against D-galactosamine/TNFalpha-induced cell death in mouse hepatocytes assessed cell survival rate at 100 uM administered before 30 mins of TNFalpha challenge measured after 18 hrs by MTT assay; method in brief: as §1
[3] = system: Hepatocyte; test: Hepatoprotective activity against D-galactosamine/TNFalpha-induced cell death in mouse hepatocytes assessed cell survival rate at 200 uM administered before 30 mins of TNFalpha challenge measured after 18 hrs by MTT assay; method in brief: as §1
[4] = system: Hepatocyte; test: Hepatoprotective activity in mouse hepatocytes assessed inhibition of D-galactosamine/TNFalpha-induced cell death at 100 uM administered before 30 mins of TNFalpha challenge measured after 18 hrs; method in brief: as §1
[5] = system: Hepatocyte; test: Hepatoprotective activity in mouse hepatocytes assessed protection against D-galactosamine/TNFalpha-induced cell death at 100 uM administered before 30 mins of TNFalpha challenge measured after 18 hrs; method in brief: as §1
[6] = system: Hepatocyte; test: Hepatoprotective activity in mouse hepatocytes assessed inhibition of D-galactosamine/TNFalpha-induced cell death at 200 uM administered before 30 mins of TNFalpha challenge measured after 18 hrs; method in brief: as §1
[7] = system: Hepatocyte; test: Hepatoprotective activity in mouse hepatocytes assessed protection against D-galactosamine/TNFalpha-induced cell death at 200 uM administered before 30 mins of TNFalpha challenge measured after 18 hrs; method in brief: as §1
[8] = system: Hepatocyte; test: Hepatoprotective activity in mouse hepatocytes assessed protection against D-galactosamine/TNFalpha-induced cell death at 50 uM administered before 30 mins of TNFalpha challenge measured after 18 hrs; method in brief: as §1
[9] = system: Hepatocyte; test: Hepatoprotective activity against D-galactosamine/TNFalpha-induced cell death in mouse hepatocytes assessed cell survival rate at 50 uM administered before 30 mins of TNFalpha challenge measured after 18 hrs by MTT assay; method in brief: as §1
[10] = system: Hepatocyte; test: Hepatoprotective activity in mouse hepatocytes assessed inhibition of D-galactosamine/TNFalpha-induced cell death dosed administered before 30 mins of TNFalpha challenge measured after 18 hrs; method in brief: as §1

Compound	inhibition (INH) [1]	Survival [2]	Survival [3]	inhibition (INH) [4]	Activity [5]	inhibition (INH) [6]	Activity [7]	Activity [8]	Survival [9]	IC50 [10]
C=C(C)C(=O)CC[C@](C)(O[C@@H]1O[C@H](CO)[C@@H](O)[C@H](O)[C@H]1O)[C@H]1CC[C@]2(C)[C@@H]1[C@H](O)C[C@@H]1[C@@]3(C)CC[C@H](O)C(C)(C)[C@@H]3[C@@H](O[C@@H]3O[C@H](CO)[C@@H](O)[C@H](O)[C@H]3O)C[C@]12C	19.2%	38.4%	44.3%	28.3%	12%	48.2%	20.5%	8.2%	35.6%	–
CC(C)=CCC[C@](C)(O[C@@H]1O[C@H](CO[C@@H]2O[C@H](CO)[C@@H](O)[C@H](O)[C@H]2O)[C@@H](O)[C@H](O)[C@H]1O)[C@H]1CC[C@]2(C)[C@@H]1[C@H](O)C[C@@H]1[C@@]3(C)CC[C@H](O[C@@H]4O[C@H](CO)[C@@H](O)[C@H](O)[C@H]4O[C@@H]4O[C@H](CO)[C@@H](O)[C@H](O)[C@H]4O)C(C)(C)[C@@H]3CC[C@]12C [GINSENOSIDE RB1]	14.3%	36%	39.6%	19.8%	8.5%	31.9%	13.7%	6%	34.4%	–
CC(C)=CCC[C@](C)(O[C@@H]1O[C@H](CO)[C@@H](O)[C@H](O)[C@H]1O)[C@H]1CC[C@]2(C)[C@@H]1[C@H](O)C[C@@H]1[C@@]3(C)CC[C@H](O)C(C)(C)[C@@H]3[C@@H](O[C@@H]3O[C@H](CO)[C@@H](O)[C@H](O)[C@H]3O)C[C@]12C [GINSENOSIDE RG1]	39.3%	42%	48.3%	40.6%	17.3%	61.4%	26.2%	16.7%	41.6%	111 µM
CC(C)=CC/C=C(\C)[C@H]1CC[C@]2(C)[C@@H]1[C@H](O)C[C@@H]1[C@@]3(C)CC[C@H](O)C(C)(C)[C@@H]3[C@@H](O[C@@H]3O[C@H](CO)[C@@H](O)[C@H](O)[C@H]3O)C[C@]12C [GINSENOSIDE RH4]	13.7%	45%	50%	50.6%	24.8%	67.1%	35.1%	8%	34%	97 µM
CO[C@@](C)(CCC=C(C)C)[C@H]1CC[C@]2(C)[C@@H]1[C@H](O)C[C@@H]1[C@@]3(C)CC[C@H](O)C(C)(C)[C@@H]3[C@@H](O[C@@H]3O[C@H](CO)[C@@H](O)[C@H](O)[C@H]3O)C[C@]12C [GINSENOSIDE RH5]	23.5%	–	–	27.9%	–	-24%	–	13.1%	36.9%	–
CC(C)=CCC[C@](C)(O[C@@H]1O[C@H](CO)[C@@H](O)[C@H](O)[C@H]1O)[C@H]1CC[C@]2(C)[C@@H]1[C@H](O)C[C@@H]1[C@@]3(C)CC[C@H](O)C(C)(C)[C@@H]3[C@@H](O[C@@H]3O[C@H](CO)[C@@H](O)[C@H](O)[C@H]3O[C@@H]3O[C@@H](C)[C@H](O)[C@@H](O)[C@H]3O)C[C@]12C [GINSENOSIDE RE]	21.1%	41.2%	52.4%	37%	15.9%	74.3%	31.9%	8.9%	36.4%	119 µM
CC(C)=CCC[C@](C)(O[C@@H]1O[C@H](CO)[C@@H](O)[C@H](O)[C@H]1O)[C@H]1CC[C@]2(C)[C@@H]1[C@H](O)C[C@@H]1[C@@]3(C)CC[C@H](O[C@@H]4O[C@H](CO)[C@@H](O)[C@H](O)[C@H]4O[C@@H]4O[C@H](CO)[C@@H](O)[C@H](O)[C@H]4O)C(C)(C)[C@@H]3CC[C@]12C [GINSENOSIDE RD]	17.5%	35.9%	41.8%	19.5%	8.4%	39.1%	16.8%	7.4%	35.3%	–
CC1(C)[C@@H](O[C@H]2O[C@H](C(=O)O)[C@@H](O)[C@H](O)[C@H]2O[C@@H]2O[C@H](C(=O)O)[C@@H](O)[C@H](O)[C@H]2O)CC[C@]2(C)[C@H]3C(=O)C=C4[C@@H]5C[C@@](C)(C(=O)O)CC[C@]5(C)CC[C@@]4(C)[C@]3(C)CC[C@@H]12 [GLYCYRRHIZIN]	11%	33.4%	36.2%	11.1%	4.8%	20.3%	8.7%	1%	33%	> 200 µM
CC(C)(O)[C@@H]1CC[C@@](C)([C@H]2CC[C@]3(C)[C@@H]2[C@H](O)C[C@@H]2[C@@]4(C)CC[C@H](O)C(C)(C)[C@@H]4[C@@H](O[C@@H]4O[C@H](CO)[C@@H](O)[C@H](O)[C@H]4O[C@@H]4OC[C@@H](O)[C@H](O)[C@H]4O)C[C@]23C)O1 [MAJONOSIDE R2]	37.5%	46.4%	54.8%	55.2%	19.3%	83.3%	35.5%	16%	41.1%	82.4 µM
CC(C)=CCC[C@](C)(O)[C@H]1CC[C@]2(C)[C@@H]1[C@H](O)C[C@@H]1[C@@]3(C)CC[C@H](O)C(C)(C)[C@@H]3[C@@H](O[C@@H]3O[C@H](CO)[C@@H](O)[C@H](O)[C@H]3O)C[C@]12C [GINSENOSIDE RH1]	27.4%	40.8%	54%	36.6%	15.6%	80.5%	34.3%	11.7%	38.1%	105 µM
CC(=O)OC[C@H]1O[C@@H](O[C@H]2C[C@]3(C)[C@H](C[C@@H](O)[C@@H]4[C@@H]([C@]5(C)CC[C@@H](C(C)(C)O)O5)CC[C@]43C)[C@@]3(C)CC[C@H](O)C(C)(C)[C@H]23)[C@H](O[C@@H]2OC[C@@H](O)[C@H](O)[C@H]2O)[C@@H](O)[C@@H]1O [GINSENOSIDE R2]	44.7%	51.7%	72.9%	72.9%	31.1%	143.8%	61.3%	19%	43.2%	63.2 µM
CC1(C)O[C@](C)([C@H]2CC[C@]3(C)[C@@H]2[C@H](O)C[C@@H]2[C@@]4(C)CC[C@H](O)C(C)(C)[C@@H]4[C@@H](O[C@@H]4O[C@H](CO)[C@@H](O)[C@H](O)[C@H]4O)C[C@]23C)CC[C@H]1O [GINSENOSIDE R10]	37.6%	38.3%	35.2%	28%	12%	17.8%	7.6%	16%	41.1%	–
CC(C)(O)[C@@H]1CC[C@@](C)([C@H]2CC[C@]3(C)[C@@H]2[C@H](O)C[C@@H]2[C@@]4(C)CC[C@H](O)C(C)(C)[C@@H]4[C@@H](O[C@@H]4O[C@H](CO)[C@@H](O)[C@H](O)[C@H]4O)C[C@]23C)O1	31.8%	48.7%	57.2%	62.8%	26.8%	91.5%	39%	13.6%	39.4%	74.8 µM
CC(C)=CCC[C@](C)(O[C@@H]1O[C@H](CO[C@@H]2O[C@@H](CO)[C@H](O)[C@H]2O)[C@@H](O)[C@H](O)[C@H]1O)[C@H]1CC[C@]2(C)[C@@H]1[C@H](O)C[C@@H]1[C@@]3(C)CC[C@H](O[C@@H]4O[C@H](CO)[C@@H](O)[C@H](O)[C@H]4O[C@@H]4O[C@H](CO)[C@@H](O)[C@H](O)[C@H]4O)C(C)(C)[C@@H]3CC[C@]12C [GINSENOSIDE RC]	6.7%	31.4%	26.7%	4.4%	1.9%	-11.3%	–	3.2%	32.1%	–
